# Measurements from different studies.
# SLC22A2: Solute carrier family 22 member 2 (SLC22A2, Homo sapiens, UniProt O15244)
Compound,target or system,test,system,conditions,endpoint,value
CON=C(N)c1ccc(-c2ccc(-c3ccc(C(N)=NOC)cc3)o2)cc1,"Cytochrome P450 1B1 (CYP1B1, Homo sapiens, UniProt Q16678)","enzyme activity, substrate",,,Km,0.3 µM
CC(C)(O)c1ccccc1-c1ccc2[nH]c(/C=C/c3ccc(C(F)(F)F)cc3)nc2c1,,,"male human, plasma","oral, 60 mg, single dose, fasted, healthy volunteers",half-life,53.4 h
O=C(O)CSc1nnc(Br)n1-c1ccc(C2CC2)c2ccccc12,SLC22A2,"transporter uptake, inhibitor",MDCK-II,"100 µM, 5 min",inhibition,26%
COc1ccc(S(=O)(=O)ON=C2C=C(C)C(=O)C(C)=C2)cc1,MDA-MB-468,cell growth or viability,,,CC50,2570 nM
COc1ccc(-c2ocnc2C(=O)NCCCn2cncn2)cc1Cl,THLE,cell growth or viability,,,IC50,117000 nM
C=C[C@H]1C[N@@]2CC[C@H]1C[C@@H]2[C@@H](O)c1ccnc2ccc(OC)cc12,SLC22A2,"transporter uptake, inhibitor",MDCK-II,"100 µM, 5 min",inhibition,78%
CC[C@H](C)[C@H](NC(=O)[C@H](CCC(=O)O)NC(=O)[C@H](CO)NC(=O)[C@@H](NC(=O)[C@@H](N)CO)C(C)C)C(=O)N[C@@H](CCC(N)=O)C(=O)N[C@@H](CC(C)C)C(=O)N[C@@H](CCSC)C(=O)N[C@@H](Cc1cnc[nH]1)C(=O)N[C@@H](CC(N)=O)C(=O)N[C@@H](CC(C)C)C(=O)NCC(=O)N[C@@H](CCCCN)C(=O)N[C@@H](Cc1cnc[nH]1)C(=O)N[C@@H](CC(C)C)C(=O)N[C@@H](CC(N)=O)C(=O)N[C@@H](CO)C(=O)N[C@@H](CCSC)C(=O)N[C@@H](CCC(=O)O)C(=O)N[C@@H](CCCN=C(N)N)C(=O)N[C@H](C(=O)N[C@@H](CCC(=O)O)C(=O)N[C@@H](Cc1c[nH]c2ccccc12)C(=O)N[C@@H](CC(C)C)C(=O)N[C@@H](CCCN=C(N)N)C(=O)N[C@@H](CCCCN)C(=O)N[C@@H](CCCCN)C(=O)N[C@@H](CC(C)C)C(=O)N[C@@H](CCC(N)=O)C(=O)N[C@@H](CC(=O)O)C(=O)N[C@H](C(=O)N[C@@H](Cc1cnc[nH]1)C(=O)N[C@@H](CC(N)=O)C(=O)N[C@@H](Cc1ccccc1)C(=O)O)C(C)C)C(C)C,,"chemical stability, HPLC",aqueous buffer,"0.5 mg/mL, 2 min, pH 6.5",compound remaining,100%
CC(C)n1cc(C#N)c2cc(-n3cc(C(=O)O)cn3)ccc21,,,"human, plasma","oral, 400 mg, single dose, fasted, healthy volunteers",half-life,13.1 h
COC(=O)c1csc(C(=O)c2c[nH]c3ccccc23)n1,"Aryl hydrocarbon receptor (AHR, Homo sapiens, UniProt P35869)","reporter gene, agonist, luciferase",,,EC50,4.6 nM
